Experimental findings from ChEMBL document CHEMBL2380256, “Discovery of novel Jak2-Stat pathway inhibitors with extended residence time on target” (Bioorg Med Chem Lett, 2013) are described below.

The nature of data set [1]: Total plasma concentration in nude mouse allografted with mouse Ba/F3 cells expressing JAK2 TEL domain at 5 mg/kg, po qd measured at 6 hrs. Details: dose 5 mg/kg, route oral. It is filed as ADME, organism-based, BaF3. In a few lines: (§1)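 Female nude mice implanted intravenously with Ba/F3 TEL-JAK2 cells on day 0 and dosed orally on day 10. Total plasma drug concentration was measured at the stated times post-dose, averaged over n = 3 per dose and time point.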

Data set [2] can be described thus: Total plasma concentration in nude mouse allografted with mouse Ba/F3 cells expressing JAK2 TEL domain at 5 mg/kg, po qd measured at 2 hrs. It is filed as ADME, organism-based, BaF3. The arrangement: dose 5 mg/kg, route oral. In a few lines:
as §1

The nature of data set [3]: Total plasma concentration in nude mouse allografted with mouse Ba/F3 cells expressing JAK2 TEL domain at 10 mg/kg, po qd measured at 2 hrs. It counts as ADME, organism-based, BaF3. Details: dose 10 mg/kg, route oral. Summed up:
as §1

The nature of data set [4]: Total plasma concentration in nude mouse allografted with mouse Ba/F3 cells expressing JAK2 TEL domain at 10 mg/kg, po qd measured at 6 hrs. It counts as ADME, organism-based, BaF3. Details: dose 10 mg/kg, route oral. Summed up:
as §1

Data set [5] in a line: Fraction unbound in nude mouse plasma allografted with mouse Ba/F3 cells expressing JAK2 TEL domain at 5 to 10 mg/kg, po qd after 6 hrs. The arrangement: dose 5-10 mg/kg, route oral. It is filed as ADME, organism-based, BaF3.
Data set [6] deals with Mus musculus. Briefly: In vivo inhibition of JAK2 TEL domain (unknown origin) transfected in mouse Ba/F3 cells allografted in nude mouse assessed as inhibition of STAT5 phosphorylation at 5 mg/kg, po qd after 6 hrs. It is filed as functional, organism-based. The arrangement: dose 5 mg/kg. Particulars: BaF3. Summed up:
(§2)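 Female nude mice implanted intravenously with Ba/F3 TEL-JAK2 cells on day 0 and given a single oral dose on day 10. pStat5 was measured at the stated times post-dose. % inhibition was scaled between vehicle and a control inhibitor as maximum and minimum, with n = 3 per dose and time point, reported as mean ±SD.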

In data set [7] the test system is Mus musculus. Briefly: In vivo inhibition of JAK2 TEL domain (unknown origin) transfected in mouse Ba/F3 cells allografted in nude mouse assessed as inhibition of STAT5 phosphorylation at 10 mg/kg, po qd after 6 hrs relative to vehicle-treated control. It counts as functional. Conditions: BaF3, 6 h. Summed up: as §2
A further data set concerns Hepatocyte. Briefly: Metabolic stability in human hepatocytes measured per 10^6 cells. It counts as ADME, cell-based.
The nature of data set [8]: Volume of distribution at steady state in beagle dog at 5 mg/kg, po and 2.5 mg/kg, iv. It counts as ADME, organism-based, Canis lupus familiaris. Particulars: in vivo, read-out: Vdss. In a few lines:
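Male Beagle dogs. Oral 5 mg/kg in 0.1% HPMC; intravenous 2.5 mg/kg in HP-β-CD.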

Data set [9] is described as follows: Volume of distribution at steady state in CD1 mouse at 10 mg/kg, po and 3 mg/kg, iv. It is filed as ADME, organism-based. Conditions: in vivo, read-out: Vdss. Summed up:
(§3)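 Single-dose PK: female CD-1 mice and male Han Wistar rats, 10 mg/kg po in 0.1% HPMC and 3 mg/kg iv in DMA/PEG/saline 40/40/20.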

Data set [10] in a line: Volume of distribution at steady state in Han Wistar rat at 10 mg/kg, po and 3 mg/kg, iv. It counts as ADME, organism-based. Particulars: in vivo, read-out: Vdss.
The nature of data set [11]: Clearance in beagle dog at 5 mg/kg, po and […] mg/kg, iv. It counts as ADME, organism-based, Canis lupus familiaris. Conditions: in vivo, 2.5 mg/kg.
Data set [12] can be described thus: Clearance in CD1 mouse at 10 mg/kg, po and 3 mg/kg, iv. It is filed as ADME, organism-based. Particulars: in vivo. Summed up: as §3
Data set [13] can be described thus: Clearance in Han Wistar rat at 10 mg/kg, po and 3 mg/kg, iv. It is filed as ADME, organism-based. Conditions: in vivo. In a few lines: as §3
The nature of data set [14]: AUC in beagle dog at 5 mg/kg, po and […] mg/kg, iv. It counts as ADME, organism-based, Canis lupus familiaris. Conditions: plasma.
Data set [15] can be described thus: AUC in CD1 mouse at 10 mg/kg, po and 3 mg/kg, iv. It counts as ADME, organism-based. Conditions: plasma. Summed up:
as §3

A short description of data set [16]: AUC in Han Wistar rat at 10 mg/kg, po and 3 mg/kg, iv. Particulars: plasma. It counts as ADME, organism-based. In a few lines:
as §3

Data set [17] in a line: Oral bioavailability in beagle dog at 5 mg/kg. It counts as ADME, organism-based, Canis lupus familiaris. Conditions: in vivo. In a few lines: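 Male Beagle dogs received 5 mg/kg po (0.1% HPMC) and 2.5 mg/kg iv (HP-β-CD). %F = (AUCpo × DoseIV)/(AUCIV × Dosepo) × 100.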
A short description of data set [18]: Oral bioavailability in CD1 mouse at 10 mg/kg. It is filed as ADME, organism-based. Particulars: in vivo. In a few lines:
(§4)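 Oral bioavailability in female CD-1 mice and male Han Wistar rats: 10 mg/kg po (0.1% HPMC) versus 3 mg/kg iv (DMA/PEG/saline 40/40/20). %F = (AUCpo × DoseIV)/(AUCIV × Dosepo) × 100.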

The nature of data set [19]: Oral bioavailability in Han Wistar rat at 10 mg/kg. It is filed as ADME, organism-based. Conditions: in vivo. In a few lines: as §4
A short description of data set [20]: Growth inhibition of human UKE1 cells harboring JAK2 V617F mutant after 2 days by [3H]-thymidine incorporation assay. It counts as functional.
For a further data set, the system named is SET-2. Briefly: Growth inhibition of human SET2 harboring JAK2 V617F mutant after 24 hrs by Alamar Blue assay. It is filed as functional. Conditions: SET-2, 24 h. In general terms: Resazurin is reduced to fluorescent resorufin, in cell work by metabolically active cells.
The target of data set [21] is T1, Tyrosine-protein kinase JAK2 (Homo sapiens, UniProt O60674). Nature of the data set: Competitive inhibition of JAK2 (unknown origin).
T1 sequence (O60674 whole entry, the tested form may be a part): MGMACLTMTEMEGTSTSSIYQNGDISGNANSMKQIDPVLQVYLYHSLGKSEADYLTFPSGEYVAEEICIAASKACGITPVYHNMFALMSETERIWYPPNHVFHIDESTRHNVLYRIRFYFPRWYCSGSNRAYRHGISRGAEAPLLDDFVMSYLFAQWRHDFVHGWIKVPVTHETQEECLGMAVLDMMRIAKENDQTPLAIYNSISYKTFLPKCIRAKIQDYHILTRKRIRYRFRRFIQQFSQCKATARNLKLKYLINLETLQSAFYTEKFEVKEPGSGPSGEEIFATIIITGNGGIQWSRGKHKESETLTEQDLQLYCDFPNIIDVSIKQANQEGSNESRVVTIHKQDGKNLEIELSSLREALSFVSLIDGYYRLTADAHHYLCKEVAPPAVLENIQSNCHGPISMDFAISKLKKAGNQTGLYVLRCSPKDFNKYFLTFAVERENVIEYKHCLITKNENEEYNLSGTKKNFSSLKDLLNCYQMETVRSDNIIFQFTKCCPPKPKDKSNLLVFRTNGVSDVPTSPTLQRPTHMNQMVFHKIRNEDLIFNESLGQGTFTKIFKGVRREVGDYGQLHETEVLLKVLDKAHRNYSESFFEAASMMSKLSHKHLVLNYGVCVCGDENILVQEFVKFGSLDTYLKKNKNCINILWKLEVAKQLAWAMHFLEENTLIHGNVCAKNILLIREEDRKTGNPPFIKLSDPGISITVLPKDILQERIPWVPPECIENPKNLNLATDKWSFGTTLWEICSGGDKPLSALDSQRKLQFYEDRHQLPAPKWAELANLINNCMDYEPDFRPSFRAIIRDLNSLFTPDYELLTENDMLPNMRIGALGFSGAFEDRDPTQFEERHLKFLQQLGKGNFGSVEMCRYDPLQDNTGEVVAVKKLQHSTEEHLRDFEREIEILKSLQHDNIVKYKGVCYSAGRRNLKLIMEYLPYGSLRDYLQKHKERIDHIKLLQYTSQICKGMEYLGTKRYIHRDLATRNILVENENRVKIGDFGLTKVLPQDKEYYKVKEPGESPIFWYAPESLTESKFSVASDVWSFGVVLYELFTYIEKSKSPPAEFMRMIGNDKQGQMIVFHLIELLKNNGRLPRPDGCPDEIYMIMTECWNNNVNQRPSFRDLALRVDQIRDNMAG
The nature of data set [22]: Growth inhibition of mouse BA/F3 cells transfected with JAK3 TEL domain after 24 hrs by Alamar Blue assay. It counts as functional, cell-based. Particulars: BaF3, 24 h, read-out: GI50.
Data set [23] in a line: Growth inhibition of mouse BA/F3 cells transfected with JAK2 TEL domain after 24 hrs by Alamar Blue assay. It counts as functional. Particulars: BaF3, 24 h.
Data set [24] addresses T2, Tyrosine-protein kinase JAK3 (Homo sapiens, UniProt P52333).
T2 sequence (P52333 whole entry): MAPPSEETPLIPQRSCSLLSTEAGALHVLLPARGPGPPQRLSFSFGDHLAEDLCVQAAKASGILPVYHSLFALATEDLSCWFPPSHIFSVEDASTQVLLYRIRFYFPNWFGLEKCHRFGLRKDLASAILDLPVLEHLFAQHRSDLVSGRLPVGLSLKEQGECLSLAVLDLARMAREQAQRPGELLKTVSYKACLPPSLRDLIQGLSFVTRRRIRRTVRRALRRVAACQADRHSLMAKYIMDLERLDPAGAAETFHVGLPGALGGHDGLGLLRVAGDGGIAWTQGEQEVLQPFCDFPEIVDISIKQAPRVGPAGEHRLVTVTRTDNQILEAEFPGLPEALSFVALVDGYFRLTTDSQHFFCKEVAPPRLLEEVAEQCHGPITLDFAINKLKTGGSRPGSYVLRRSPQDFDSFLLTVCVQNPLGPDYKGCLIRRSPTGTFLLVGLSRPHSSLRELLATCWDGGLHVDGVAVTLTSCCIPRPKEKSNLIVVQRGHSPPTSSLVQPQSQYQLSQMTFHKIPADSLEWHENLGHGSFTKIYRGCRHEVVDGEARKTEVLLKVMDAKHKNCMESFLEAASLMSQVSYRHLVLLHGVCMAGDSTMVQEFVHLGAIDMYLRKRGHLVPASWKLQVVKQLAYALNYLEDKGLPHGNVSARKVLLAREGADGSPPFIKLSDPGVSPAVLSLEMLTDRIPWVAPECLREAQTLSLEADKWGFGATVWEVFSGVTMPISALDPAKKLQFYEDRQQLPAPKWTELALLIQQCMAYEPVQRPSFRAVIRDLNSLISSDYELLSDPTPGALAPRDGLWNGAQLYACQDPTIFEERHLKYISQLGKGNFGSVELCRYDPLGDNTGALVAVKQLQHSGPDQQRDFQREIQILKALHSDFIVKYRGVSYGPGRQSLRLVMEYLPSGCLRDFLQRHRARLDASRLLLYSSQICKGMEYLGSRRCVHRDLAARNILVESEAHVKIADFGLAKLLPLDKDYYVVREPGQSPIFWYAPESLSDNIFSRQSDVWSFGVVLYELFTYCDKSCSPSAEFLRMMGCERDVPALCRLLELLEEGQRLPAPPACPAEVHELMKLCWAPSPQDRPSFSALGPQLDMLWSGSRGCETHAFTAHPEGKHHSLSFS
Nature of the data set: Inhibition of JAK3 (unknown origin) using biotinylated poly-EY peptide as substrate after 60 mins by HTRF assay. In general terms: Time-resolved FRET reads energy transfer from a long-lived donor to a nearby acceptor.

The target of data set [25] is T1, Tyrosine-protein kinase JAK2. Briefly: Inhibition of JAK2 (unknown origin) using biotinylated TYK2 peptide as substrate after 60 mins.
The species named for the next data set is Homo sapiens. Nature of the data set: Free drug level in human. Particulars: in vivo. It is filed as ADME, organism-based.
The nature of data set [26]: Total plasma concentration in nude mouse allografted with mouse Ba/F3 cells expressing JAK2 TEL domain administered as po qd measured at 6 hrs. It counts as ADME, organism-based, BaF3. Summed up: as §1
Data set [27] in a line: Total plasma concentration in nude mouse allografted with mouse Ba/F3 cells expressing JAK2 TEL domain administered as po qd measured at 2 hrs. It is filed as ADME, organism-based, BaF3. In a few lines: as §1
Data set [28] is described as follows: Intrinsic clearance in rat liver microsomes. It counts as ADME, Microsome. Particulars: read-out: CLH. (Microsomes from liver hold many membrane-bound enzymes, among them those of drug oxidation.)
The subject of data set [29] is Mus musculus. Nature of the data set: In vivo inhibition of JAK2 TEL domain (unknown origin) transfected in mouse Ba/F3 cells allografted in nude mouse assessed as inhibition of STAT5 phosphorylation at 10 mg/kg, po qd at 2 hrs relative to vehicle-treated control. It counts as functional. Conditions: BaF3, 2 h. In a few lines:
as §2

Data set [30] is filed under the species Mus musculus. Conditions: BaF3, 10 mg/kg.

As a reminder, the fraction unbound is free concentration divided by total concentration. The low end stands for little free substance, the high end for much free substance. As a reminder, the inhibition in vivo is the change of the read-out against control, counted positive when it falls. Usually AUC stands for the area under the concentration-time curve, a measure of exposure. Lower therefore signals less exposure. What is called bioavailability is the share of a dose that reaches the circulation, judged against a reference dose that is usually intravenous. High values mean much systemic uptake, low ones little systemic uptake. By GI50 is commonly meant the concentration that inhibits growth by half. A word on the Ki: it is the dissociation constant of the complex between target and ligand, obtained from inhibition or displacement. As a reminder, the IC50 is the midpoint of a concentration-inhibition curve. High values mean lower potency, low ones higher potency.

Each structure is given as a SMILES string. Active and inactive are the calls of the source. The calls are words filed in the database; no cut-off is given here.

For the compound `Cc1cc(Nc2nc(O[C@@H](C)c3ncc(F)cn3)c(F)c(N3CCOCC3)n2)n[nH]1`, the results for the concentration at 6 h in [1] and in data set [4] were 180 ng/mL and 246 ng/mL, respectively. For the same compound, the concentration at 2 h amounted to 325 ng/mL in [2] and 551 ng/mL in data set [3]. In addition, the fraction unbound at 6 h in data set [5] is 0.16. Besides, the inhibition result with Mus musculus [6] is “Active”. The inhibition in vivo at 10 mg/kg in the data set on Mus musculus [7] was above 80%. This compound also returned a Stability in the data set with Hepatocyte below 2 µL/min/1e6 cells. For the same compound, the Vd is 2.4 L/kg in [8], 1.4 L/kg in data set [9] and 1.6 L/kg in data set [10]. For the same compound, the figures for the clearance in data set [11], in data set [12] and in [13] were 13 mL/min/kg, 17 mL/min/kg and 11 mL/min/kg, respectively. Moreover, the AUC in data set [14] was found to be 8.5 µM·h; in [15], 14.7 µM·h; in data set [16] it was 27.5 µM·h. The bioavailability in [17] turned out to be 56%; in [18], 64%; in data set [19], 74%. Moreover, the GI50 was determined as 50 nM in [20], 78 nM with SET-2, 690 nM in [22] and 6 nM in data set [23]. Also, the Ki in [21] was determined as 0.72 nM. Also, the values for the IC50 in data set [24] and in data set [25] were 0.02 µM and below 3 nM, respectively.

Consider `Cc1cnc(Nc2nc(N[C@@H](C)c3ncc(F)cn3)c(F)c(N3CCOCC3)n2)s1`, for which, in the data set listed under Homo sapiens, the “Drug uptake(free)” value is 3%. Besides, the concentration at 6 h in data set [26] turned out to be 185 ng/mL. In [27], the concentration at 2 h came to 463 ng/mL. The microsomal CLint in data set [28] is 82 µL/min/mg. Besides, the inhibition in vivo at 10 mg/kg in the data set on Mus musculus [29] came out at 50%. For the same compound, the GI50 in data set [22] stood at 2700 nM; in data set [23], 30 nM. Moreover, the results for the IC50 in data set [24] and in data set [25] were 16.4 µM and 20 nM, respectively. For the same compound, the inhibition entry in the data set filed under Mus musculus [30] was “inactive”.
